ARNT TACC3 PPI = disruptors of human ARNT/TACC3 interaction | Q9Y6A5 | AlphaScreen His-ARNT PAS-B/GST-TACC3 binding, luminescence; TACC3 fragment carries E629A point mutation | inhibition, % at 9.99 µM | actives 0.66% (n = 390,000) | AID 623870;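 active = mean inhibition of replicates at least 50% and at least half of replicates each reaching 50%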;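 note: 0% = complete ARNT plus TACC3 wells and 100% = ARNT alone without TACC3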
CAL PDZ FP-1 = human CAL PDZ-peptide interaction inhibition; Q9HD26; purified CAL PDZ, TMR-peptide fluorescence polarization, 1 h; inhibition, % at 20 µM; actives 0.02% (n = 330,000);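 active = highest replicate inhibition of at least 40%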;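 note: plate controls were DMSO neutral control wells for no effect and unlabeled competitor peptide control wells for full effect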
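Test system: tagged CAL PDZ domain / Buffer or medium: sodium phosphate/NaCl buffer pH 7.4 with TCEP, IgG, Thesit / Reagent: TMR-labelled reporter peptide T*-PRC34 bound in PDZ groove / Compound dosing: single point, 20 µM / Schedule: 1 h incubation at room temperature before polarization reading / Technique: fluorescence polarization (mP) / Benchmarks: unlabelled peptide, DMSO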
SR-BI HDL uptake = mouse SR-BI HDL lipid transfer inhibition | AID 488896 | Q61009 | actives 0.96% (n = 320,000) | inhibition, % at 12.5 µM | ldlA[mSR-BI] CHO cells, DiI-HDL uptake fluorescence, 3 h;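 active = mean replicate inhibition of at least 70% and a set share of replicates each scoring 70 or more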;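 note: 0% = median of neutral control wells and 100% = median of positive control wells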
Target sequence (Q61009 whole entry, looked up): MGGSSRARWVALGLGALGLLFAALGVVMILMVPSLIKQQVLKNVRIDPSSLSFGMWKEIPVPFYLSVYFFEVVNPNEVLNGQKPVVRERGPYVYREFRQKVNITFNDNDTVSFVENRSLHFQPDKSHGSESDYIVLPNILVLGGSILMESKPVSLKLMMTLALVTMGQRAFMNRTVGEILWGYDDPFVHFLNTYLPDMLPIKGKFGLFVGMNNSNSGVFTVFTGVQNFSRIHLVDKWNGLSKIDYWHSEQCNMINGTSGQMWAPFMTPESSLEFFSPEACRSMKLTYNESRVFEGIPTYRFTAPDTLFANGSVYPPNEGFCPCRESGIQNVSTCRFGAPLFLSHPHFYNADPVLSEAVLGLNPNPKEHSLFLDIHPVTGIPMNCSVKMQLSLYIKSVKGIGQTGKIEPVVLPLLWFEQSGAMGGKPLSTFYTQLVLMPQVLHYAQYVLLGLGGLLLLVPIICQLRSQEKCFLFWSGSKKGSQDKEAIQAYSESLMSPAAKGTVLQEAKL
miR122 inh = blocks miR-122 activity in Huh7 sensor cells; Huh7 miR-122 Renilla luciferase sensor, 48 h; neutral wells = 0, positive control = 100; activation (reporter increase), % at 12.5 µM; actives 0.3% (n = 340,000); AID 602342;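 active = mean replicate activation score at least 90 and every replicate individually at or above 90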;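 note: higher luciferase means less miR-122 activity so hits act as miR-122 inhibitors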
SR-BI uptake up = SR-BI HDL lipid transfer activation | actives 0.096% (n = 320,000) | AID 504775 | activation, % at 12.5 µM | CHO ldlA[mSR-BI] cells, DiI-HDL uptake fluorescence, 3 h; 100 = double the neutral-control signal;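 active = mean replicate activation of at least 60% and every replicate at or above 60%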;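 note: 0% = median plate neutral-control signal and 100% = twice that signal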
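Assay system: CHO ldlA[mSR-BI] cells, LDL receptor-null, SR-BI overexpressing; medium: Ham's F12 with 0.5% BSA, HEPES 25 mM, pH 7.4; also added: DiI-HDL 10 µg/mL; timing: 3 h uptake period with compound, 37 °C; signal: DiI fluorescence, bottom read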
CAL PDZ FP-2 = inhibitors of human CAL PDZ peptide binding. Q9HD26. purified CAL PDZ, TMR-peptide fluorescence polarization, 1 h. inhibition, % at 24.9 µM. actives 0.92% (n = 300,000). AID 602252;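 active = mean inhibition of at least 30% with at least half of replicates also reaching 30%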;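 note: 0% = DMSO neutral control and 100% = excess unlabeled competitor peptide PRC23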
ARNT Alpha ctr = AlphaScreen artifact in ARNT/TACC3 counter-screen; shares compounds with ARNT TACC3 PPI; His-ARNT PASB-GST AlphaScreen artifact counter-screen, luminescence; AC50, µM (highest dose often 68 µM), inactives show top-dose activity change, negative = signal decrease; actives 50% (n = 1,200);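 active = every separate test run was called active for a drop in luminescence, with AC50 within twice the top valid dose, actives reach about 71 µM in these data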
An asterisk follows results filed as active; · = no result shown; [ ] = another dose, or the depositor's remark. In the library only some 2.1% were active in any assay of this set; here they are far more common.

SMILES	ARNT TACC3 PPI	CAL PDZ FP-1	SR-BI HDL uptake	miR122 inh	SR-BI uptake up	CAL PDZ FP-2	ARNT Alpha ctr
C/C=C/c1ccc([C@H]2[C@@H](CO)N(Cc3ccccn3)[C@H]2CNC(=O)CC)cc1	41*	·	·	-108[16.7 µM]	·	·	-23%[42 µM]
O=C(O)c1cn[nH]c1-n1cnnn1	61*	-1	-18	-4	18	·	-9%
C=CCSc1nnc(-c2cccc3ccccc23)o1	57*	0	-8	5	8	-1	34µM*
Cc1ccc(S(=O)(=O)CCC(=O)Nc2cccc(Cl)c2)cc1	5	-1	6	3	-6	-3	·
C[C@H](O)C#Cc1cnc2c(c1)C(=O)N([C@@H](C)CO)C[C@@H](C)[C@H](CN(C)C(=O)Cc1ccccn1)O2	-2	·	·	-7[16.7 µM]	·	·	·
O=C(CSc1n[nH]c(-c2ccccn2)n1)Nc1ccccc1	62*	0	-2	7	2	14	7.7µM*
Cc1nc2ccccc2c(=O)n1/N=C/c1ccc(O)c(O)c1O	52*	0	0	·	0	-3	-12%
Cc1[nH]c2ccccc2c1C(=O)CSc1ccccc1	-5	0	-5	1	5	-2	·
Cc1ccc(-c2nnc(Nc3ccc(C(=O)N(C)C)cc3)c3ccccc23)cc1S(=O)(=O)NCC1CCCO1 (stereo not drawn)	·	-7	18	·	-18	-6	·
O=C(c1ccccn1)N1CC[C@@H]2[C@H]1c1cc(Br)ccc1N[C@@H]2CO	69*	·	·	-1[16.7 µM]	·	·	53µM*
Oc1c(C(c2ccccn2)N2CCCCC2)cc(Cl)c2cccnc12 (stereo not drawn)	69*	-1	-55	-18	55	5	8.1µM*
N#Cc1ccsc1NC(=O)c1ccccn1	64*	-1	-32	-12	32	-3	-11%
Cc1cc(C)c(S(=O)(=O)N2CCOC2CNC(=O)C(=O)NCCCn2ccnc2)c(C)c1 (stereo not drawn)	63*	-1	·	·	·	0	42µM*
CCOc1ccc(C(=O)Nc2cccc(-n3cnnn3)c2)cc1OCC	5	-2	68	-6	-68	-2	·
O=C(CSc1ccc(-c2ccccn2)nn1)Nc1cccc(F)c1	74*	1	17	1	-17	-3	12µM*
C[C@H](CO)N1C[C@H](C)[C@H](CN(C)C(=O)Cc2ccccc2)OCCCC[C@H](C)Oc2ccc(NC(=O)CCC(F)(F)F)cc2C1=O	0	·	·	3[16.7 µM]	·	·	·
O=C1CCc2cc(S(=O)(=O)N3CCN(c4ccccc4F)CC3)ccc2N1	6	-2	-12	·	12	1	·
Cc1nn(-c2ccc(F)cc2)c2sc(C(=O)N3CCCCCC3)cc12	2	-3	65	-5	-65	-2	·
CC(C)NC(=O)Nc1ccc2c(c1)C(=O)N([C@H](C)CO)C[C@H](C)[C@@H](CN(C)C(=O)Cc1ccccc1)OCCCC[C@H](C)O2	97*	·	·	2[16.7 µM]	·	·	-7%[38 µM]
CCc1ccc2c(c1)C1(NN=C(c3ccc(C)cc3)S1)C(=O)N2 (stereo not drawn)	61*	-1	69	3	-69	0	2.8µM*
CN1CCN(S(=O)(=O)c2cccc(C(=O)Nc3sccc3C(N)=O)c2)CC1	46*	-1	-18	·	18	-4	44µM*
O=C(C1CCCC1)N1C[C@@H]2[C@H](c3ccccc31)[C@H](CO)N2C(=O)Cc1ccccn1	51*	·	·	-30[16.7 µM]	·	·	-12%[42 µM]
CCOc1cc(CNCc2ccccn2)cc(Cl)c1OCC	53*	0	10	0	-10	-4	-21%
CCCN(CCC)S(=O)(=O)c1ccc(C(=O)Nc2nnc(COC)o2)cc1	29	-3	-16	·	16	-5	·
CCCNC(=O)C[C@@H]1CC[C@@H]2[C@@H](COc3ccc(NC(=O)c4cccc(C(F)(F)F)c4)cc3C(=O)N2C)O1	10	·	·	-1[16.7 µM]	·	·	·
CCCNC(=O)C[C@H]1CC[C@@H]2[C@H](COC[C@@H](O)CN2C(=O)Nc2ccc3c(c2)OCO3)O1	3	·	·	-1[16.7 µM]	·	·	·
